Assay results taken from ChEMBL document CHEMBL1134337, “Behavioral approach to nondyskinetic dopamine antagonists: identification of seroquel” (J Med Chem, 2001).

What was measured:
Mus musculus [1] = test: Antagonism of apomorphine induced climbing was determined in female swiss -Webster mice after (ip) administration of 20 mg/kg; format: functional
Procedure, shortened: (§1)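 Female Swiss-Webster mice (about 20 g) were fasted about 24 h, then given test compound or vehicle ip or po (N = 20 per group). Vehicle was 0.5% w/w hydroxypropylmethylcellulose with 0.1% w/w Tween 80 in water. After 30 min, mice received apomorphine HCl 1.25 mg/kg sc. At 13 min, each mouse was watched for 1 min; score was mean of highest and lowest rung of 27. Groups were compared with vehicle by Student's t-test.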

Mus musculus [2] = test: Antagonism of apomorphine induced climbing was determined in female swiss -Webster mice after (ip) administration of 2.5 mg/kg; format: functional; procedure, shortened: as §1
Mus musculus [3] = test: Antagonism of apomorphine induced swimming was determined in female swiss -Wbster mice after (po) administration of 20 mg/kg; format: functional
D(2) dopamine receptor = D(2) dopamine receptor (Rattus norvegicus, UniProt P61169); test: Inhibition of spiropiperidone binding at dopamine receptor D2 of rat.
Mus musculus [4] = test: Antagonism of apomorphine induced climbing was determined in female swiss -Webster mice after (ip) administration of 5 mg/kg; format: functional; procedure, shortened: as §1
Mus musculus [5] = test: Antagonism of apomorphine induced swimming was determined in female swiss -Wbster mice after (po) administration of 10 mg/kg; format: functional
Mus musculus [6] = test: Antagonism of apomorphine induced swimming was determined in female swiss -Wbster mice after (po) administration of 5 mg/kg; format: functional
Mus musculus [7] = test: Antagonism of apomorphine induced climbing was determined in female swiss -Webster mice after (ip) administration of 10 mg/kg; format: functional; procedure, shortened: as §1
[8] = Number of animals showing dyskinesias was determined in haloperidol sensitized 3 cebus monkeys after (po) administration of 80 mg/kg; format: functional; conditions: dose 10 mg/kg; in the assay text read “10 mg/kg” for “80 mg/kg”
Procedure, shortened: (§2)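 Adult female and male Cebus monkeys sensitized with oral haloperidol 1 mg/kg once per week until dyskinetic reactions occurred. Test drug given orally (2 mL/kg) in 0.5% w/w hydroxypropylmethylcellulose with 0.1% w/w Tween 80 in distilled water, at least 2 weeks between treatments. Two observers watched continuously for 6-7 h, recording reaction type and severity every 30 min. Score is monkeys with dyskinesias/monkeys tested.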

Mus musculus [9] = test: Antagonism of apomorphine induced swimming was determined in female swiss -Wbster mice after (po) administration of 2.5 mg/kg; format: functional
Mus musculus [10] = test: Antagonism of apomorphine induced swimming was determined in female swiss -Webster mice after (ip) administration of 80 mg/kg; format: functional
Mus musculus [11] = test: Antagonism of apomorphine induced climbing was determined in female swiss -Webster mice after (ip) administration of 80 mg/kg; format: functional; procedure, shortened: as §1
[12] = target: D(2) dopamine receptor (Rattus norvegicus) (UniProt P61169); test: Inhibitory activity for the displacement of spiropiperidone (1000 nM) from dopamine D2 receptor of rat
Procedure, shortened: (§3)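 D2 receptor binding was read as % displacement of spiropiperidone, with test compound at 1000 nM unless stated otherwise. IC50 values used at least five concentrations per compound in triplicate. Each value is the mean of two replicate experiments differing by 5% or less.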

Mus musculus [13] = test: Antagonism of apomorphine induced climbing was determined in female swiss -Webster mice after (ip) administration of 40 mg/kg; format: functional; procedure, shortened: as §1
Mus musculus [14] = test: Antagonism of apomorphine induced swimming was determined in female swiss -Webster mice after (ip) administration of 20 mg/kg; format: functional
[15] = Number of animals showing dyskinesias was determined in haloperidol sensitized 4 cebus monkeys after (po) administration of 40 mg/kg; format: functional; procedure, shortened: as §2
[16] = target: D(2) dopamine receptor (Rattus norvegicus) (UniProt P61169); test: Binding affinity at dopamine receptor D2 from rat by spiropiperidone displacement.; procedure, shortened: as §3
Mus musculus [17] = test: Antagonism of apomorphine induced swimming was determined in female swiss -Webster mice after (ip) administration of 40 mg/kg; format: functional
Mus musculus [18] = test: Antagonism of apomorphine induced swimming was determined in female swiss -Webster mice after (ip) administration of 2.5 mg/kg; format: functional
Mus musculus [19] = test: Antagonism of apomorphine induced swimming was determined in female swiss -Webster mice after (ip) administration of 5 mg/kg; format: functional
Mus musculus [20] = test: Antagonism of apomorphine induced swimming was determined in female swiss -Webster mice after (ip) administration of 10 mg/kg; format: functional
[21] = Number of animals showing dyskinesias was determined in haloperidol sensitized cebus monkey after (po) administration of 40 mg/kg; format: functional; procedure, shortened: as §2
Mus musculus [22] = test: Antagonism of apomorphine induced swimming was determined in female swiss -Wbster mice after (ip) administration of 80 mg/kg; format: functional
Mus musculus [23] = test: Antagonism of apomorphine induced climbing was determined in female swiss -Wbster mice after (ip) administration of 80 mg/kg; format: functional; procedure, shortened: as §1
Mus musculus [24] = test: Antagonism of apomorphine induced climbing was determined in female swiss -Wbster mice after (ip) administration of 40 mg/kg; format: functional; procedure, shortened: as §1
[25] = Number of animals showing dyskinesias was determined in haloperidol sensitized 13 cebus monkeys after (po) administration of 20 mg/kg; format: functional
Procedure, shortened: (§4)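 Adult male and female Cebus monkeys sensitized with haloperidol 1 mg/kg po weekly until dyskinetic reactions appeared. Drug given orally (2 mL/kg) in 0.5% w/w hydroxypropylmethylcellulose with 0.1% w/w Tween 80, at least 2 weeks between treatments. Two observers watched continuously for 6–7 h, logging reaction type and severity every 30 min. Score is the number of monkeys with dyskinesias over the number tested.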

Mus musculus [26] = test: Antagonism of apomorphine induced climbing was determined in female swiss -Wbster mice after (po) administration of 20 mg/kg; format: functional; procedure, shortened: as §1
Mus musculus [27] = test: Antagonism of apomorphine induced climbing was determined in female swiss -Wbster mice after (ip) administration of 20 mg/kg; format: functional; procedure, shortened: as §1
Mus musculus [28] = test: Antagonism of apomorphine induced swimming was determined in female swiss -Wbster mice after (po) administration of 80 mg/kg; format: functional
Mus musculus [29] = test: Antagonism of apomorphine induced climbing was determined in female swiss -Wbster mice after (po) administration of 40 mg/kg; format: functional; procedure, shortened: as §1
Mus musculus [30] = test: Antagonism of apomorphine induced swimming was determined in female swiss -Wbster mice after (po) administration of 40 mg/kg; format: functional
Mus musculus [31] = test: Antagonism of apomorphine induced climbing was determined in female swiss -Wbster mice after (po) administration of 80 mg/kg; format: functional; procedure, shortened: as §1
[32] = Number of animals showing dyskinesias was determined in haloperidol sensitized 13 cebus monkeys after (po) administration of 10 mg/kg; format: functional; procedure, shortened: as §4
[33] = Number of animals showing dyskinesias was determined in haloperidol sensitized 12 cebus monkeys after (po) administration of 80 mg/kg; format: functional; procedure, shortened: as §2
[34] = Number of animals showing dyskinesias was determined in haloperidol sensitized 2 cebus monkeys after (po) administration of 20 mg/kg; format: functional; procedure, shortened: as §2
Mus musculus [35] = test: Antagonism of apomorphine induced climbing was determined in female swiss -Wbster mice after (ip) administration of 10 mg/kg; format: functional; procedure, shortened: as §1
[36] = Number of animals showing dyskinesias was determined in haloperidol sensitized 2 cebus monkeys after (po) administration of 40 mg/kg; format: functional; procedure, shortened: as §2
[37] = Number of animals showing dyskinesias was determined in haloperidol sensitized 2 cebus monkeys after (po) administration of 80 mg/kg; format: functional; procedure, shortened: as §2

D(2) dopamine receptor (Rattus norvegicus), sequence (P61169 whole entry): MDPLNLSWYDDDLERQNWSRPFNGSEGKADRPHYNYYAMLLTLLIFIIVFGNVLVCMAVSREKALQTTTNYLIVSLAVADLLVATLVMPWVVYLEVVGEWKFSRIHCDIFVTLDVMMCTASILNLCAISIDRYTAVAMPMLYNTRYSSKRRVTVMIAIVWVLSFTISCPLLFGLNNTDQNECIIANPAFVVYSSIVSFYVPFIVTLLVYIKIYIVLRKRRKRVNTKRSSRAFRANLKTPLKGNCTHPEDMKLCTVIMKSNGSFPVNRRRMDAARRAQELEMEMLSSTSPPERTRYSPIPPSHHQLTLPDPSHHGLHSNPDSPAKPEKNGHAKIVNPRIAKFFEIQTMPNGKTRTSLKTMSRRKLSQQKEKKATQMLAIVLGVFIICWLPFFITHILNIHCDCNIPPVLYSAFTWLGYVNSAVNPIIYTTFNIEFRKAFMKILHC
D(2) dopamine receptor, sequence (P61169 whole entry): as above

With CN1CCN(C2=Nc3ccc(O)cc3Sc3ccccc32)CC1 as the compound, how does the Activity (Mus musculus [1]) read?
The Activity was 1.

And the Activity (Mus musculus [2])?
Its Activity is 18.

What about the Activity (Mus musculus [3]) of the same compound?
Its Activity is 32.

And the IC50 (D(2) dopamine receptor)?
The IC50 was 49 nM.

And the Activity (Mus musculus [4])?
Its Activity is 13.

And the Activity (Mus musculus [5])?
The Activity was 34.

And the Activity (Mus musculus [6])?
Its Activity is 10.

And the Activity (Mus musculus [7])?
Its Activity is 1.

What about the No of monkeys [8] of the same compound?
The No of monkeys was 3.

What about the Activity (Mus musculus [9]) of the same compound?
Its Activity is 3.

With COCC(COC)N1CCN(C2=Nc3ccccc3Sc3ccccc32)CC1 as the compound, how does the Activity (Mus musculus [10]) read?
Its Activity is 0.

What about the Activity (Mus musculus [11]) of the same compound?
Its Activity is 19.

And the inhibition [12]?
Its inhibition is 4%.

For OCC1COCC(CN2CCN(C3=Nc4ccccc4Sc4ccccc43)CC2)O1 (centres undefined), which Activity (Mus musculus [1]) is on record?
Its Activity is 18.

What about the Activity (Mus musculus [13]) of the same compound?
The Activity was 7.

And the Activity (Mus musculus [14])?
Its Activity is 0.

What about the Activity (Mus musculus [10]) of the same compound?
Its Activity is 27.

And the No of monkeys [15]?
Its No of monkeys is 4.

And the % displacement of spiropiperidone [16]?
The % displacement of spiropiperidone was 4%.

And the Activity (Mus musculus [17])?
Its Activity is 8.

What about the Activity (Mus musculus [11]) of the same compound?
The Activity was 0.

For c1ccc2c(c1)N=C(N1CCN(CC3COCCO3)CC1)c1ccccc1S2 (centres undefined), which Activity (Mus musculus [1]) is on record?
Its Activity is 0.

And the Activity (Mus musculus [2])?
The Activity was 14.

What about the Activity (Mus musculus [13]) of the same compound?
The Activity was 2.

And the Activity (Mus musculus [14])?
Its Activity is 20.

And the Activity (Mus musculus [4])?
The Activity was 6.

What about the % displacement of spiropiperidone [16] of the same compound?
Its % displacement of spiropiperidone is 50%.

And the Activity (Mus musculus [17])?
The Activity was 30.

What about the Activity (Mus musculus [18]) of the same compound?
The Activity was 8.

What about the Activity (Mus musculus [19]) of the same compound?
Its Activity is 13.

And the Activity (Mus musculus [20])?
Its Activity is 20.

What about the No of monkeys [21] of the same compound?
Its No of monkeys is 2.

What about the Activity (Mus musculus [7]) of the same compound?
Its Activity is 1.

For OCCOCCN1CCN(C2=Nc3cccc(F)c3Sc3ccccc32)CC1, which Activity (Mus musculus [22]) is on record?
Its Activity is 0.

And the % displacement of spiropiperidone [16]?
The % displacement of spiropiperidone was 0%.

What about the Activity (Mus musculus [23]) of the same compound?
Its Activity is 22.

Which results are given for OCCOCCN1CCN(C2=Nc3ccccc3Sc3ccccc32)CC1 [QUETIAPINE]?
Activity (Mus musculus [3]): 3; Activity (Mus musculus [24]): 2; No of monkeys [25]: 2; Activity (Mus musculus [26]): 18; Activity (Mus musculus [27]): 15; No of monkeys [15]: 0; Activity (Mus musculus [28]): 18; Activity (Mus musculus [5]): 3; Activity (Mus musculus [23]): 0; Activity (Mus musculus [29]): 14; Activity (Mus musculus [30]): 11; Activity (Mus musculus [31]): 8; No of monkeys [32]: 1

For O=S1(=O)c2ccccc2N=C(N2CCN(CCOCCO)CC2)c2ccccc21, which Activity (Mus musculus [10]) is on record?
The Activity was 0.

What about the Activity (Mus musculus [11]) of the same compound?
Its Activity is 23.

For CN1CCN(C2=Nc3cc(Cl)ccc3Oc3ccccc32)CC1 [ISOLOXAPINE], which Activity (Mus musculus [13]) is on record?
The Activity was 20.

And the % displacement of spiropiperidone [16]?
The % displacement of spiropiperidone was 48%.

What about the Activity (Mus musculus [11]) of the same compound?
Its Activity is 14.

For OCCOCCN1CCN(C2=Nc3cc(O)ccc3Sc3ccccc32)CC1, which Activity (Mus musculus [22]) is on record?
The Activity was 0.

What about the % displacement of spiropiperidone [16] of the same compound?
Its % displacement of spiropiperidone is 24%.

What about the Activity (Mus musculus [23]) of the same compound?
Its Activity is 24.

Which No of monkeys [33] does the source give for OCCOCCN1CCN(C2=Nc3cc(Cl)ccc3Sc3ccccc32)CC1 here?
Its No of monkeys is 0.

What about the No of monkeys [34] of the same compound?
Its No of monkeys is 0.

And the Activity (Mus musculus [3])?
Its Activity is 1.

What about the Activity (Mus musculus [24]) of the same compound?
The Activity was 8.

And the Activity (Mus musculus [26])?
The Activity was 25.

And the Activity (Mus musculus [35])?
The Activity was 20.

And the Activity (Mus musculus [27])?
The Activity was 12.

And the No of monkeys [15]?
Its No of monkeys is 0.

And the Activity (Mus musculus [28])?
Its Activity is 1.

What about the % displacement of spiropiperidone [16] of the same compound?
The % displacement of spiropiperidone was 58%.

What about the Activity (Mus musculus [23]) of the same compound?
Its Activity is 0.

And the Activity (Mus musculus [29])?
Its Activity is 24.

What about the Activity (Mus musculus [30]) of the same compound?
The Activity was 1.

What about the Activity (Mus musculus [31]) of the same compound?
The Activity was 16.

What does the source list for [O-][S+]1c2ccccc2N=C(N2CCN(CCOCCO)CC2)c2ccccc21 (centres undefined) [SULFOXIDE METABOLITE]?
Activity (Mus musculus [10]): 0; Activity (Mus musculus [11]): 23

Which results are given for OCCOCCN1CCN(C2=Nc3cc(Cl)ccc3Cc3ccccc32)CC1?
No of monkeys [34]: 0; IC50 (D(2) dopamine receptor): 1000 nM; No of monkeys [36]: 0; No of monkeys [37]: 0; Activity (Mus musculus [24]): 6; Activity (Mus musculus [27]): 19; Activity (Mus musculus [28]): 2; Activity (Mus musculus [23]): 2; Activity (Mus musculus [29]): 26; Activity (Mus musculus [30]): 1; Activity (Mus musculus [31]): 1
